Experimental data of several laboratories.
Target: 5-hydroxytryptamine receptor 2A (HTR2A, Homo sapiens, UniProt P28223)
Concentration: 10 µM

The inhibition of `COCCN(CCOC)C(=O)[C@@]12C[C@@H]1[C@@H](n1cnc3c(N)nc(Cl)nc31)[C@H](O)[C@@H]2O` is reported as 3% (ligand displacement, radioligand).
`Nc1ncc(-c2nc(N3CCOCC3)nc(N3CCOCC3)n2)c(C(F)F)n1` gave a remaining signal of 98.1% (cell-free assay, radioligand).
`COCc1c(-c2cc3cc(C)cc(OC)c3s2)c2c(N)ncnn2c1CN1CCNC(=O)C1` gave an inhibition of 23% (ligand displacement, radioligand).
The inhibition of `CCN(CC)CCCC[C@H](NC(=O)[C@H](CC(C)C)NC(=O)[C@H](C)NC(=O)[C@H](Cc1ccccc1)NC(=O)c1ccc(C(C)(C)C)cc1)C(=O)N[C@@H](CO)C(=O)OC` is reported as 39% (ligand displacement, radioligand).
With `COCCN(CCOC)C(=O)[C@@]12C[C@@H]1[C@@H](n1cnc3c(NC(C4CC4)C4CC4)nc(Cl)nc31)[C@H](O)[C@@H]2O` the inhibition was 0% (ligand displacement, radioligand).
`CCc1ccccc1C(=O)Nc1n[nH]c2c(C)c(F)c(C3C(C#N)=C(C)N(C)C(C)=C3C#N)cc12` gave an inhibition of 14.8% (ligand displacement).
With `CSC[C@@]12C[C@@H]1[C@@H](n1cnc3c(NC(C4CC4)C4CC4)nc(I)nc31)[C@H](O)[C@@H]2O` the inhibition was 24% (ligand displacement, radioligand).
`Nc1c(C(=O)NCc2ccc(C(=O)NCCCC3CCCCC3)cc2)cnn1-c1ccccc1` has an inhibition of 23.7% (ligand displacement).
`Clc1ccc2c(C3CCN(CCc4c[nH]c5ccccc45)CC3)c[nH]c2c1` gave an inhibition of 99% (ligand displacement, radioligand).
The inhibition of `COc1cc2c3c(c1OC)-c1cc4c(cc1CC3N(C)CC2)OCO4` (racemic) is reported as 89.3% (ligand displacement, radioligand).
